PubChem BioAssay AID1515 (The Scripps Research Institute Molecular Screening Center, 2009)
About 440 (0.2%) of roughly 220,000 compounds were called active.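 How the source made its calls: active means inhibition above the campaign mean of all tested compounds plus 3 SD (cut at about 14% in these data); inactive means the rest.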 Shown is part of a subset that was picked to be rich in actives.

biological target: Serine hydrolase RBBP9 (Homo sapiens) (UniProt O75884); assay: human RBBP9 inhibitors, primary screen, biochemical, fluorescence polarization, FP-Rh probe, HTS (AID 1515); details: recombinant RBBP9, FP-Rh probe fluorescence polarization; at 7.94 µM; stronger effect = higher value;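 further: plate controls were DMSO wells with RBBP9 for no effect and wells lacking RBBP9 protein for full effect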
In short: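 System: RBBP9 protein / Quantity: 2.5 µM RBBP9 dispensing solution, before mixing / Also added: Serine-hydrolase probe FP-Rh, 375 nM pre-mixing / Dosing: 7.94 µM single dose, 0.794% DMSO / Timing: enzyme-compound preincubation 30 min, then probe labeling 45 min, 25 °C / Signal: FP readout at 525/598 nm / Controls: DMSO-treated enzyme wells and wells lacking RBBP9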

Sequence of Serine hydrolase RBBP9 (Homo sapiens) (O75884 whole entry, looked up): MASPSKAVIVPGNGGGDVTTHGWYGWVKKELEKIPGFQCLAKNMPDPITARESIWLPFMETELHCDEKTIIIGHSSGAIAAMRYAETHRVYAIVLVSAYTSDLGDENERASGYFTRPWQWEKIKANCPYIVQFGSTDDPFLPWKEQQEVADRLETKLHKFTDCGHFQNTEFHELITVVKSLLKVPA

inhibition, inactive:
COc1ccc(C(=O)CSc2nnc(-c3ccco3)o2)cc1 -6.2%
COc1ccc(-n2nnnc2SCC(=O)NCc2cccs2)cc1 -4.68%
C=CCN(CC=C)CCOc1ccccc1[N+](=O)[O-] -6.95%
C=CCn1c(COc2ccccc2F)nnc1SCC(=O)N1CC(=O)Nc2ccccc21 -3.31%
CC(C)c1ccc(NC(=S)NNc2ccc(Cl)c(C(=O)O)c2)cc1 -0.79%
CCOC(=O)NN1C(=O)c2ccccc2NC1c1ccccc1O (stereo not given) 0.52%
CC[n+]1c(C)n(-c2ccccc2)c2ccc(NC(C)=O)cc21 -7.36%
CCOC(=O)CCCNC(=O)COC(=O)/C=C/c1ccc2c(c1)OCO2 6.07%
O=C(CSc1nnc(SCc2ccc(Cl)cc2)s1)N/N=C/c1ccccc1Cl -7.13%
COC(=O)CC(=O)N1CCN(c2ccc(Cl)c(Cl)c2)CC1 0.17%
Cc1ccnc(N2C(=O)c3ccccc3C2Nc2ccc3c(c2)OCCO3)c1 (stereo not given) 5.23%
CCNC(=S)NNC(=O)C1CCN(Cc2ccccc2)CC1 -3.59%
CCOC(=O)N1CCN(C(=S)Nc2ccc(C)cc2C)CC1 -5.94%
CC(=O)Nc1nc(C)c(-c2csc(Nc3ccc(S(N)(=O)=O)cc3)n2)s1 -4.68%
COC(=O)c1cc(NC2c3ccccc3C(=O)N2c2ccc(Cl)cn2)cc(C(=O)OC)c1 (stereo not given) 2.1%
CCN1C(=O)/C(=C\N2CCOCC2)SC1=S -5.07%
CN(/C(=N/S(=O)(=O)c1cccs1)c1ccccc1)c1ccc(O)cc1 -5.39%
O=c1nc(N/N=C/c2ccco2)cn[nH]1 -3.99%
COc1cc(OC)cc(-c2nc(=S)n3ccsc3n2)c1 0.8%
Cn1c(CSCC(=O)Nc2ccccc2)nnc1SCc1ccccc1 1.33%
CCC(=O)Nc1ccc(C(=O)Nc2cccc(OC)c2)cc1 -4.79%
Cc1cc(NC(=O)CSc2nccn2-c2ccc([N+](=O)[O-])cc2)no1 -5.53%
CC(NCc1nc2ccccc2n1C)C12CC3CC(CC(C3)C1)C2 (stereo not given) 1.94%
Cc1ccc(-c2cc(C(F)(F)F)n3nc(C(=O)N4CCCC4)cc3n2)cc1 -1.99%
CCCC(NC(=O)c1ccco1)c1nc2ccccc2[nH]1 (stereo not given) 0.23%
O=C(CNc1ccc(F)cc1F)NC(=O)NCc1ccco1 5.92%
CCN(CC)C(=O)Oc1ccc(OC(=O)N(CC)CC)cc1 3.51%
O=C(O)Cc1sc(-c2ccc(C(=O)O)cc2)nc1-c1ccccc1 -2.34%
COc1cccc(-c2nn(-c3ccccc3)cc2/C=C(\C#N)C(=O)NCCCn2ccnc2)c1 -15%
Cc1cc([N+](=O)[O-])nn1CCCC(=O)Nc1cccnc1Cl -5.84%
O=C1CN(C(=O)CN2C(=O)NC3(CCCCC3)C2=O)c2ccccc2N1 -4.87%
CCOC(=O)c1ccc(N=C2SC(C(=O)NC)CC(=O)N2CCc2ccccc2)cc1 (stereo not given) -5.9%
O=C(NCC1CCCO1)C1CCN(C2CCN(C(=O)C3CCCCC3)CC2)CC1 (stereo not given) -1.77%
CC(=O)NC1C(Oc2ccc(C=O)cc2)OC(COC(C)=O)C(OC(C)=O)C1OC(C)=O (stereo not given) -10.2%
COc1cc(/C=N/NC(=O)c2ccccc2)ccc1OS(=O)(=O)c1ccccc1 -11.2%
CC(C)C(=O)Nc1ccc(C(=O)NNC(=O)c2cccs2)cc1 3.67%
CC1CCN(C2=NC(=O)/C(=C/c3cn[nH]c3-c3ccccc3)S2)CC1 -1.8%
CC1=CC(C)(C)N(C(=O)CSc2nnc(-c3ccccc3)o2)c2ccc(C)cc21 -8.58%
COc1ccc(CCNC(=O)C(=O)Nc2ccc3nc4n(c(=O)c3c2)CCCCC4)cc1OC 6.2%
CSc1ccc(S(=O)(=O)NC2CCCCC2)cc1 0.08%
Cc1c(NC(=O)CN2C(=O)C(=O)N(Cc3ccccc3)C2=O)c(=O)n(-c2ccccc2)n1C -6.97%
O=c1c2ccccc2nc2n1C(CSCc1cccc(C(F)(F)F)c1)CS2 (stereo not given) -8.83%
O=C(N/N=C/c1c(Cl)[nH]c2ccccc12)c1sc2ccccc2c1Cl -18.2%
Cc1ccc(CS(=O)(=O)CCC(=O)NC2CC2)cc1 -3.2%
O=C(NCc1ccccc1Cl)NC(=O)c1csc([N+](=O)[O-])c1 2.74%
COc1cc(/C=C2/C(=O)ON=C2C)ccc1OCc1ccccc1F -7%
CC(=O)NC1=NN(C(C)=O)C(C)(CCS(=O)(=O)c2ccc(Cl)c(Cl)c2)S1 (stereo not given) -8.22%
CC(C)Oc1ccc(CCC(=O)NNC(=S)NCc2ccccc2)cc1 -2.85%
COc1ccccc1NC(=O)C1=C(C)NC(=O)NC1c1ccc(C)s1 (stereo not given) -5.66%
CCN(C(=O)Cc1nc(N)n[nH]1)C1(C(=O)Nc2ccccc2)CCCCC1 4.99%
COc1ccc([C@H]2[C@H](C(C)=O)N3N=Cc4ccccc4C3C23C(=O)OC(C)(C)OC3=O)cc1 (stereo not given in full) 0.49%
O=C(CCC1CCCN(Cc2ccc(O)c(Cl)c2)C1)NCc1ccccc1F (stereo not given) -3.09%
CCN1CCc2nc(NC(=O)c3cc(F)c(F)cc3Cl)sc2C1 -0.19%
CS(=O)(=O)c1ccc(Cl)c(NC(=O)Nc2ccccc2)c1 -8.09%
CN(C)c1nnnn1-c1ccc(Cl)cc1 3.3%
Cc1ccc2nc(SCc3cn4c(C)cc(C)nc4n3)[nH]c2c1 -9.49%
Cc1ccc(Sc2ccncc2S(N)(=O)=O)cc1 -3.25%
Cc1cc(C)c[n+](-c2nc3ccccc3nc2[N-]S(=O)(=O)c2cccs2)c1 -7.26%
COC(=O)C1=C(C)N(C)C(=O)NC1c1ccc([N+](=O)[O-])o1 (stereo not given) 4.8%
O=C(CSc1nc2ccccc2s1)Nc1ccc(C(=O)O)cc1 -5.16%
Cc1cccc(C)c1NC(=O)C1CCCN1C(=O)OC(C)(C)C (stereo not given) -5.32%
O=C(NCc1cccs1)C(=O)NCC1OCCCN1S(=O)(=O)c1ccc(F)cc1 (stereo not given) -5.51%
CN1CCN(CC(=O)Nc2cccc([N+](=O)[O-])c2)CC1 7.61%
Cc1onc(-c2ccccc2Cl)c1C(=O)OCC(=O)c1ccccc1 -7.59%
CC(C)(C)C1CCC(OC(=O)CCC(=O)Nc2ccccc2)CC1 (stereo not given) -0.76%
Oc1cccc2ccc(/C=C/c3ccc(Br)s3)nc12 -6.67%
COc1ccc2c(c1)C(C)=CC(C)(C)N2C(=O)CNCc1ccc2c(c1)OCO2 0.21%
CSc1sc(C(=O)NNC(=O)c2ccc(Cl)cc2)c2c1C=CCC2 -0.01%
COc1ccc(N2C(=O)C3CCCN3C2c2cccc(OC)c2)cc1 (stereo not given) -6.79%
O=S(=O)(NC1CC1)c1ccc2c3c(cccc13)CC2 -3.01%
COc1cc(/C=C2/C(=O)ON=C2C)ccc1OCc1cccc(F)c1 -10.5%
O=C(NCC1CCN(Cc2ccccc2Cl)CC1)Nc1cccc(Cl)c1 -3.66%
CCC(CC)c1nnc(NC(=O)/C=C/c2ccco2)s1 -5.03%
COc1ccc(NC(=O)Nc2ccc3nsnc3c2)cc1 -1.59%
Cc1ccc(C(=O)COC(=O)CCN2C(=O)C3C4CC(C(Br)C4Br)C3C2=O)cc1 (stereo not given) -2.32%
CCC(C)c1ccc(NC(=S)NCc2ccccn2)cc1 (stereo not given) -8.32%
O=c1[nH]c2cccnc2n1-c1ccc([N+](=O)[O-])cc1 4.37%
COC(=O)COc1ccc(C2NC(=O)NC(C)=C2C(=O)NCc2ccccc2)cc1OC (stereo not given) -2.89%
Cc1ccc(-c2cc(C(=O)NCC3CCCO3)c3ccccc3n2)o1 (stereo not given) -0.54%
CN1CCNC(=O)C1CC(=O)N1CC=C(c2ccc(F)cc2)CC1 (stereo not given) 1.72%
COc1ccc(/C=C(\C#N)C(=O)ONC2=NCCCCC2)cc1 -9.38%
O=C1/C(=C\c2cccnc2)CN(Cc2ccccc2)C/C1=C\c1cccnc1 -6.31%
CC(C)(C)Nc1c(N)c(=O)oc2ccccc12 -7.21%

inhibition, active:
O=C1C=CC(=O)N1c1ccc(N2CCCCC2)cc1 14.7%
CC1=NOC(=O)/C1=C\c1ccccc1 15.4%
COCCNC(=O)Nc1ccc2nc(-c3ccco3)c(-c3ccco3)nc2c1 17.9%
O=c1[nH]n(-c2ccc([N+](=O)[O-])cc2)c(=O)c2ccccc12 15.9%
COc1cc(/C=N/NC(=O)Nc2ccccc2)ccc1OCCOc1ccccc1C 65.1%
Cn1sc(=O)c2cc(S(=O)(=O)NC3CC3)ccc21 33.3%
Cc1ccc(NC(=O)CN2CCC(C(N)=O)CC2)cc1[N+](=O)[O-] 28.6%
CCN(CC)C(=O)N1CCN(C(=O)c2ccc(C)cn2)CC1 18.9%
COc1ccc2c(c1)C(C)=CC(C)(C)N2C(=O)Nc1ccccc1 14.3%
C/C(=N/Nc1nc(-c2ccccc2)c(CC(=O)O)s1)c1ccccc1 17%
Cc1cc(F)ccc1S(=O)(=O)N1CCCOC1CNC(=O)C(=O)NCCC1=CCCCC1 (stereo not given) 44.9%
CCc1ccccc1NC1c2ccccc2C(=O)N1c1cccnc1 (stereo not given) 19.1%
